These results are taken from ChEMBL document CHEMBL2413009, “Synthesis and structure activity relationship of imidazo[1,2-a]pyridine-8-carboxamides as a novel antimycobacterial lead series” (Bioorg Med Chem Lett, 2013).

Series [1] in a line: Aqueous solubility of the compound in 0.1 M sodium phosphate buffer at pH 7.4 after 24 hrs. In kind it is physicochemical.
Series [2] relates to Mycobacterium tuberculosis. Description: Antimycobacterial activity against Mycobacterium tuberculosis H37Rv ATCC 27294 after 7 days by broth microdilution method. In kind it is functional. The note with it: H37Rv ATCC 27294, 168 h. (Broth dilution looks for growth in wells or tubes with falling amounts of substance.)
The nature of series [3]: Fraction unbound in human plasma after 5 hrs by rapid equilibrium dialysis method. The series is classed as ADME, cell-free. On the technique in general: Equilibrium dialysis compares concentrations on both sides of a semipermeable membrane.
A short description of series [4]: Intrinsic clearance in human microsomes. The series is classed as ADME, Microsome. An outline of the steps: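 Intrinsic clearance was measured in human microsomal preparations and is reported in µl/min/mg.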
Series [5] can be described thus: Intrinsic clearance in mouse microsomes. The series is classed as ADME, Microsome.
A short description of series [6]: Fraction unbound in mouse plasma after 5 hrs by rapid equilibrium dialysis method. In kind it is ADME, cell-free.
Series [7] can be described thus: Lipophilicity, log D of the compound in 0.01 M sodium phosphate at pH 7.4 after 5 hrs by shake-flask technique. The series is classed as physicochemical.
The subject of a further series is Streptococcus pneumoniae. Description: Antibacterial activity against Streptococcus pneumoniae by broth microdilution method. The series is classed as functional.
The test system of a further series is Haemophilus influenzae. Description: Antibacterial activity against Haemophilus influenzae by broth microdilution method. In kind it is functional.
In another series the test system is Escherichia coli. Description: Antibacterial activity against Escherichia coli by broth microdilution method. The series is classed as functional.
Another series deals with Staphylococcus aureus. Put plainly: Antibacterial activity against Staphylococcus aureus by broth microdilution method. The series is classed as functional.
The next series has as its system A549. Put plainly: Cytotoxicity against human A549 cells. The series is classed as cell-based.
In series [8] the test system is Mycobacterium tuberculosis. Put plainly: Cidality activity against Mycobacterium tuberculosis H37Rv ATCC 27294 assessed as log reduction in bacterial numbers at 32 ug/mL up to 28 days. In kind it is functional. An outline of the steps:
(§1)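 Replicating Mtb grown aerobically in Middlebrook 7H9 broth and exposed to a range of compound concentrations up to 32 µg/mL. Bacterial numbers were followed over time as kill kinetics, and the result is expressed as log reduction in bacterial numbers.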

Series [9] has as its system Mycobacterium tuberculosis. Put plainly: Cidality activity against Mycobacterium tuberculosis H37Rv ATCC 27294 assessed as log reduction in bacterial numbers up to 28 days. The series is classed as functional, organism-based. In outline:
as §1

≈ marks a conversion by molar mass, not a printed value.

The term solubility denotes the dissolved amount per volume that the medium holds. High values mean much dissolved substance, low ones little dissolved substance. In [1], `COc1cncc(-c2cccc(-c3cn4cccc(C(=O)N(C)C)c4n3)c2)c1` gave a solubility at 24 h of 10 µM (≈ 3.72 µg/mL). Further, the MIC in [2] was greater than 32 µg/mL.

Usually fraction unbound stands for the share of the substance not bound to proteins or other matrix. Read a high fraction unbound as much free substance. The term microsomal CLint denotes the capacity of the preparation to metabolise the compound, expressed as a volume cleared per time. The low end stands for greater metabolic stability, the high end for faster metabolism. Broadly, the logD is the decadic logarithm of the distribution of all forms, ionised or not, between an organic phase and buffer at a given pH. High values mean a more lipophilic compound, low ones a more hydrophilic compound. As to `COc1cncc(-c2cccc(-c3cn4ccc(OC)c(C(N)=O)c4n3)c2)c1`, the fraction unbound at 5 h in [3] was found to be 0.02; in series [6], 0.049. Besides, the values for the microsomal CLint in [4] and in series [5] were 56 µL/min/mg and 48 µL/min/mg, respectively. Moreover, the logD at 5 h in series [7] was 2.3. Also, in series [1], the concentration in solution (solubility at 24 h) came to 40 µM (≈ 15 µg/mL). Moreover, the MIC in series [2] stood at 2 µg/mL.

Take `COc1cncc(-c2cncc(-c3cn4cccc(C(N)=O)c4n3)c2)c1`: in series [1], the concentration in solution (solubility at 24 h) came to 3.5 µM (≈ 1.21 µg/mL). Further, in series [2], the MIC is greater than 32 µg/mL.

One may read the IC50 as the concentration that inhibits the measured activity by half. Read a high IC50 as weaker potency in that assay. In the case of `NC(=O)c1cccn2cc(-c3cccc(-c4cncc(OCC(F)F)c4)c3)nc12`, the MIC against Streptococcus pneumoniae was greater than 200 µM; in the series with Haemophilus influenzae it was greater than 200 µM; against Escherichia coli, greater than 200 µM; in the series on Staphylococcus aureus it was greater than 200 µM; in [2], 3.12 µM. Moreover, in the series on A549, the IC50 was greater than 100 µM. For the same molecule, the solubility at 24 h in series [1] was less than 1 µM.

`CCN(CC)CCNC(=O)c1cccn2cc(-c3cccc(-c4cncc(OC)c4)c3)nc12` had a solubility at 24 h in [1] greater than 2460 µM. Besides, the MIC in series [2] worked out at 4 µg/mL.

For `COc1cccc(-c2cccc(-c3cn4cccc(C(N)=O)c4n3)c2)c1`, the log10cfu in series [8] came out at 2. For the same molecule, the Activity entry in series [9] was “Dose-dependent effect”. For the same molecule, the solubility at 24 h in series [1] was less than 1 µM. This molecule gave an MIC in [2] of 2 µg/mL.

In series [1], `COc1ccn2cc(-c3cccc(-c4cncc(OC[C@H]5CCCO5)c4)c3)nc2c1C(N)=O` had a solubility at 24 h of 120 µM (≈ 53.3 µg/mL). Moreover, in [2], the MIC was 1 µg/mL.

As for `NC(=O)c1cccn2cc(-c3cccc(-c4cncc(OCCF)c4)c3)nc12`, the MIC in the series with Streptococcus pneumoniae was greater than 200 µM; against Haemophilus influenzae, greater than 200 µM; with Escherichia coli, greater than 200 µM; in the series on Staphylococcus aureus it was greater than 200 µM; in series [2] it was 0.78 µM. Besides, the fraction unbound at 5 h in series [3] turned out to be 0.01. This molecule also gave an IC50 with A549 greater than 100 µM. Further, in series [4], the microsomal CLint worked out at 75 µL/min/mg. Further, in series [7], the logD at 5 h came out at 3.7. In [1], this molecule registered a solubility at 24 h of 16 µM (≈ 6.02 µg/mL).

Take `NC(=O)c1cccn2cc(-c3cccc(-c4cncc(OC[C@H]5CCCO5)c4)c3)nc12`: the MIC in the series on Streptococcus pneumoniae is greater than 200 µM; in the series on Haemophilus influenzae it was greater than 200 µM; against Escherichia coli, greater than 200 µM; in the series on Staphylococcus aureus, greater than 200 µM; in series [2] it was 0.25 µg/mL. Also, the solubility at 24 h in [1] turned out to be 5.3 µM (≈ 2.2 µg/mL).

For the molecule `NC(=O)c1cccn2cc(-c3cccc(-c4cccc(F)c4)c3)nc12`, the solubility at 24 h in [1] was less than 1 µM. For the same molecule, the MIC in series [2] came to 16 µg/mL.

Molecule `COc1cncc(-c2cccc(-c3nc4c(C(N)=O)cccc4o3)c2)c1` displayed a solubility at 24 h in series [1] of 2 µM (≈ 0.691 µg/mL). The molecule further yielded an MIC in series [2] of 2 µg/mL.

Regarding `COc1cncc(-c2cccc(-c3nc4c(C(N)=O)cccn4n3)c2)c1`, in [1], the solubility at 24 h stood at 18 µM (≈ 6.22 µg/mL). The molecule also registered an MIC in [2] of 2 µg/mL.

For the molecule `COc1cncc(-c2cccc(-c3nc4c(C(N)=O)cccc4[nH]3)c2)c1`, the solubility at 24 h in series [1] stood at 3 µM (≈ 1.03 µg/mL). Moreover, the MIC in [2] was 4 µg/mL.

Turning to `COc1ccn2cc(-c3cccc(-c4cncc(O[C@H]5CCOC5)c4)c3)nc2c1C(N)=O`, the IC50 in the series with A549 is greater than 100 µM. This molecule came in with a solubility at 24 h in series [1] of 600 µM (≈ 258 µg/mL). Besides, the MIC in series [2] was determined as 12.5 µM.

On to `COc1cncc(-c2cc(-c3cn4cccc(C(N)=O)c4n3)ccc2F)c1`, for which, in [1], the solubility at 24 h is less than 1 µM. The molecule further yielded an MIC in series [2] greater than 32 µg/mL.

For `COc1cncc(-c2cccc(-c3cn4cccc(C(N)=O)c4n3)c2)c1`, the microsomal CLint in series [5] was determined as 113 µL/min/mg. This molecule also returned a fraction unbound at 5 h in series [6] of 0.019. In [1], this molecule gave a solubility at 24 h of less than 1 µM. The same molecule returned an MIC in series [2] of 0.5 µg/mL.

With `COc1cncc(-c2cccc(-c3cn4ccnc(C(N)=O)c4n3)c2)c1`, the IC50 in the series on A549 was greater than 100 µM. Further, the microsomal CLint in series [5] came out at 58 µL/min/mg. The molecule also returned a fraction unbound at 5 h in [6] of 0.04. In series [1], this molecule yielded a solubility at 24 h of 10 µM (≈ 3.45 µg/mL). The molecule also registered an MIC in series [2] of 12.5 µM.

In turn, `CNC(=O)c1cccn2cc(-c3cccc(-c4cncc(OC)c4)c3)nc12` came in with a solubility at 24 h in series [1] of 5.5 µM (≈ 1.97 µg/mL). Besides, in series [2], the MIC came out at 2 µg/mL.

In the series with A549, `NC(=O)c1nccn2cc(-c3cccc(-c4cncc(OC[C@H]5CCCO5)c4)c3)nc12` registered an IC50 greater than 100 µM. This molecule returned a solubility at 24 h in series [1] of 40 µM (≈ 16.6 µg/mL). In [2], the MIC is 6.25 µM.

In series [3], `CN(C)CCOc1cncc(-c2cccc(-c3cn4cccc(C(N)=O)c4n3)c2)c1` gave a fraction unbound at 5 h of 0.073. The molecule further registered a microsomal CLint in [4] of 47 µL/min/mg. Also, the concentration in solution in [1] (solubility at 24 h) was 320 µM (≈ 128 µg/mL). In series [2], this molecule yielded an MIC of 16 µg/mL.

On to `COc1cncc(-c2cc(-c3cn4cccc(C(N)=O)c4n3)ccn2)c1`, for which the solubility at 24 h in [1] was determined as 22 µM (≈ 7.6 µg/mL). In series [2], the MIC worked out at 16 µg/mL.
